Measured values: paper PMC9321963 (Birth Defects Research, 2022)
Read-outs that look alike come from different tables or passages of the source.

Columns and labels:
PI3Kδ = PI3Kδ (Homo sapiens, UniProt O00329); assay: ADP-Glo Kinase Assay, PI3Kδ; assay type: biochemical
AhR = target: T1, AhR (Homo sapiens, UniProt P35869); assay: In vitro off-target inhibition, AhR
T1 sequence (P35869 11-848): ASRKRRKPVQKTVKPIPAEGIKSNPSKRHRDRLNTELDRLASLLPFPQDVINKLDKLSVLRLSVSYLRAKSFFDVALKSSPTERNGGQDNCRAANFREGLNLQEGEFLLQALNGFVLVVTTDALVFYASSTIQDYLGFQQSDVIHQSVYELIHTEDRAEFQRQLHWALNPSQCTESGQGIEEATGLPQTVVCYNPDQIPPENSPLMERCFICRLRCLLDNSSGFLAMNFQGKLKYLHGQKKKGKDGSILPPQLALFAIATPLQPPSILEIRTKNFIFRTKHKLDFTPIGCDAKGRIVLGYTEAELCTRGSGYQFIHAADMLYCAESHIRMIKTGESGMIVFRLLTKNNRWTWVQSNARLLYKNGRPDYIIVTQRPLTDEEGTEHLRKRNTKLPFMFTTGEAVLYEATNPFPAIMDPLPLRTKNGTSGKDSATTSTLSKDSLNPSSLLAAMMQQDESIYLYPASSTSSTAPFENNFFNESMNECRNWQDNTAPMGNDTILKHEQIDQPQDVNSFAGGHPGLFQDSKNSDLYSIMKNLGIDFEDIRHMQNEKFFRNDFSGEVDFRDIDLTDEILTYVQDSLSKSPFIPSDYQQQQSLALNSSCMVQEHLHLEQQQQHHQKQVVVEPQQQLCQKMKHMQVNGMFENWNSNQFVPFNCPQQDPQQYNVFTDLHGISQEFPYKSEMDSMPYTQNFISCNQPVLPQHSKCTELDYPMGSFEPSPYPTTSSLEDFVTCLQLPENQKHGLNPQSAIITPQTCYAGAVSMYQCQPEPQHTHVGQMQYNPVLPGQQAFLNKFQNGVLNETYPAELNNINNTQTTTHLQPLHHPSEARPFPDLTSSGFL

[1] = human, male, ref McCarthy et al. ([2020]), cited from earlier work
TSF1 = TSF1 (Homo sapiens, UniProt O75716); assay: ADP-Glo Kinase Assay, TSF1; assay type: biochemical
[2] = Toxicokinetics, rat investigative EFD study; assay type: in vivo; details: for Tmax / AUC(0-t) / Cmax: female, rat, plasma, po; for AUC(0-t) / Cmax: rat investigative EFD; for Cmax: C max
[3] = Rat investigative embryofetal developmental toxicity study; assay type: in vivo; details: female, Sprague-Dawley, rat, in vivo, oral
In short: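 Crl:OFA SD naïve time-mated females, 25 per group (plug day = GD0), under GLP and ICH S5(R2). Oral daily doses of 20, 40 or 60 mg/kg/day were given GD6–GD17; an extra 60 mg/kg/day group was dosed only GD8–GD11 (diaphragm formation). Suspension vehicle: 20% w/w Kolliphor HS 15 / 50% w/w PEG 400 in water. CO2 euthanasia and necropsy on GD21. Maternal endpoints were recorded, plus fetal weight, external and visceral exams.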

PI4Kα [4] = target: T2, PI4Kα (Homo sapiens, UniProt P42356); assay: ADP-Glo Kinase Assay, PI4Kα; assay type: biochemical
[5] = Rat main embryofetal developmental toxicity study; assay type: in vivo; details: female, Sprague-Dawley, rat, in vivo, oral, maternal NOAEL, rat main EFD
In short: (§1)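 GLP main study following ICH S5(R2): 24 time-mated naïve Crl:CD SD females per group (plug day = GD0) given 2, 6 or 20 mg/kg/day orally once daily GD6–GD17. Vehicle was 20% w/w Kolliphor HS 15 / 50% w/w PEG 400 in water, with the compound suspended in it. Necropsy followed CO2 euthanasia on GD21. Maternal body weight, weight gain, food intake, pregnancy status, corpora lutea, postimplantation loss and live fetuses were recorded. Fetal weight, external, visceral and skeletal examinations were done.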

pregnant rats = assay: Rat main embryofetal developmental toxicity study; assay type: in vivo; details: for food consumption, % of control / maternal weight gain, % of control: GD6 to GD9
In short: as §1

[6] = Toxicokinetics, rat main EFD study; assay type: in vivo; details: for Tmax / AUC(0-t) / Cmax: female, Sprague-Dawley (Crl:CD SD), rat, plasma, po; for AUC(0-t) / Cmax: rat main EFD; for Cmax: C max
PI4Kα [7] = target: T2, PI4Kα; details: chemoproteomic profiling, ref Paquet et al., [2017]; cited from earlier work
[8] = target: All other off‐targets including kinases tested; assay: In vitro off-target and kinase panels, all other targets; assay type: biochemical; details: read-out: IC50s, all other off‐targets including kinases tested, human
[9] = Sprague-Dawley (Crl: OFA SD), 40 mg/kg/day, 40 mg/kg/day oral, GD6
[10] = Sprague-Dawley (Crl: OFA SD), 40 mg/kg/day, 40 mg/kg/day oral, GD17
[11] = Sprague-Dawley, 20 mg/kg/day, 20 mg/kg/day oral, GD6
[12] = Sprague-Dawley, 20 mg/kg/day, 20 mg/kg/day oral, GD17
[13] = rat main EFD, 2 mg/kg/day GD6-GD17
[14] = rat main EFD, 6 mg/kg/day GD6-GD17
[15] = rat main EFD, 20 mg/kg/day GD6-GD17
[16] = 2 mg/kg/day, 2 mg/kg/day oral, GD6
[17] = 2 mg/kg/day, 2 mg/kg/day oral, GD17
[18] = 6 mg/kg/day, 6 mg/kg/day oral, GD6
[19] = 6 mg/kg/day, 6 mg/kg/day oral, GD17
[20] = 20 mg/kg/day, 20 mg/kg/day oral, GD6
[21] = 20 mg/kg/day, 20 mg/kg/day oral, GD17

T2 sequence (P42356 whole entry): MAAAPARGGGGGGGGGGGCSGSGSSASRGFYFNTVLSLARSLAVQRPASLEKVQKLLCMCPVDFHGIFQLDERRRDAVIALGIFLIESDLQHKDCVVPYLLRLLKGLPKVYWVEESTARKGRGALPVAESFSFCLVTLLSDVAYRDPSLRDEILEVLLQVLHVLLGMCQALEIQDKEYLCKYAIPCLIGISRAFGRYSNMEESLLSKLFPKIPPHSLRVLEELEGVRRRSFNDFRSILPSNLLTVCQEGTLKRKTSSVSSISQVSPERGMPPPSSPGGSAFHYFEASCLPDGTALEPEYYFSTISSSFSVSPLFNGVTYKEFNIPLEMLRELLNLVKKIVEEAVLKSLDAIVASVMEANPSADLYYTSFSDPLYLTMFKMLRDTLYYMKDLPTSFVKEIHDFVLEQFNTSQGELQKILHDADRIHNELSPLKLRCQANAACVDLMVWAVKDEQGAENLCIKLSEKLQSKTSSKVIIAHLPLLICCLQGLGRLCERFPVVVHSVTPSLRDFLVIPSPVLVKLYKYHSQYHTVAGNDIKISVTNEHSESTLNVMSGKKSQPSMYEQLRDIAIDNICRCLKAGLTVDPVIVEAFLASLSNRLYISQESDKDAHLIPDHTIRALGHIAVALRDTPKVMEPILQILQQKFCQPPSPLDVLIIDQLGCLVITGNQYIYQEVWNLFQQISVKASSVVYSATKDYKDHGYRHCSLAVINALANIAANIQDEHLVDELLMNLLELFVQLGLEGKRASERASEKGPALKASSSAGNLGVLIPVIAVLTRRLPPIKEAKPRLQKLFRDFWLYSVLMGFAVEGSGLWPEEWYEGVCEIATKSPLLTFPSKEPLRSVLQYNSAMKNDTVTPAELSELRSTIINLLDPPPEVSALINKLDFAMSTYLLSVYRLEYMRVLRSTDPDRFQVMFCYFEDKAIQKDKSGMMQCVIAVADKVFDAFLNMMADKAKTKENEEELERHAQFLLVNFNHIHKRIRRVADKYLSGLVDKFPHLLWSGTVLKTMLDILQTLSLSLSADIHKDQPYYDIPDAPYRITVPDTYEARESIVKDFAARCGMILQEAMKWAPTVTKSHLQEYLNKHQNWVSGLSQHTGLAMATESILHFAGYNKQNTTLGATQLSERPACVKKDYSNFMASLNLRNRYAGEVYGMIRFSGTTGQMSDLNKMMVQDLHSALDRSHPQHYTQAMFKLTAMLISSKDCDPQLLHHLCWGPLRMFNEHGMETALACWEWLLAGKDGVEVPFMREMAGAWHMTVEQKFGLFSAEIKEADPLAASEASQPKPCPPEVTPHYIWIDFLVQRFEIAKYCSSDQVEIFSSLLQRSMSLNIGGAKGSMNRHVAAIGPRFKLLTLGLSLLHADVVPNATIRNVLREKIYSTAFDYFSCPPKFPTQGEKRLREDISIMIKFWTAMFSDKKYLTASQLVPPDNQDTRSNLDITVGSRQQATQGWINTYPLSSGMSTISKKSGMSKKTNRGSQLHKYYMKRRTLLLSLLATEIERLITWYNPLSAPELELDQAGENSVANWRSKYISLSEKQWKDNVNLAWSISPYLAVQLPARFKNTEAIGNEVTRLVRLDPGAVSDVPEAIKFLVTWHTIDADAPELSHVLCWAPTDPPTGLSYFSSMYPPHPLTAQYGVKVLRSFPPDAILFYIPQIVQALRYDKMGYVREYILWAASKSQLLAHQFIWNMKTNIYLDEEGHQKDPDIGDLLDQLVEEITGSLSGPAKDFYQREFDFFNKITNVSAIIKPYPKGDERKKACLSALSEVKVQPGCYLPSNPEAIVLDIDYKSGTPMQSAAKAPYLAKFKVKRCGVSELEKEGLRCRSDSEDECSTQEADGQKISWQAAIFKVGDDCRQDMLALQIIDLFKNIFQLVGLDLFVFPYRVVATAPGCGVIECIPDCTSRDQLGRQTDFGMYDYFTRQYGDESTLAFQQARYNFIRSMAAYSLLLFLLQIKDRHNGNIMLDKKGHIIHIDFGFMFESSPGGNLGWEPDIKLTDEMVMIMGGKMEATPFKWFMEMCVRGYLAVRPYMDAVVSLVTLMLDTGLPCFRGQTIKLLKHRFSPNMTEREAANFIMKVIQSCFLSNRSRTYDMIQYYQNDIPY
Sequence of PI3Kδ (O00329 whole entry): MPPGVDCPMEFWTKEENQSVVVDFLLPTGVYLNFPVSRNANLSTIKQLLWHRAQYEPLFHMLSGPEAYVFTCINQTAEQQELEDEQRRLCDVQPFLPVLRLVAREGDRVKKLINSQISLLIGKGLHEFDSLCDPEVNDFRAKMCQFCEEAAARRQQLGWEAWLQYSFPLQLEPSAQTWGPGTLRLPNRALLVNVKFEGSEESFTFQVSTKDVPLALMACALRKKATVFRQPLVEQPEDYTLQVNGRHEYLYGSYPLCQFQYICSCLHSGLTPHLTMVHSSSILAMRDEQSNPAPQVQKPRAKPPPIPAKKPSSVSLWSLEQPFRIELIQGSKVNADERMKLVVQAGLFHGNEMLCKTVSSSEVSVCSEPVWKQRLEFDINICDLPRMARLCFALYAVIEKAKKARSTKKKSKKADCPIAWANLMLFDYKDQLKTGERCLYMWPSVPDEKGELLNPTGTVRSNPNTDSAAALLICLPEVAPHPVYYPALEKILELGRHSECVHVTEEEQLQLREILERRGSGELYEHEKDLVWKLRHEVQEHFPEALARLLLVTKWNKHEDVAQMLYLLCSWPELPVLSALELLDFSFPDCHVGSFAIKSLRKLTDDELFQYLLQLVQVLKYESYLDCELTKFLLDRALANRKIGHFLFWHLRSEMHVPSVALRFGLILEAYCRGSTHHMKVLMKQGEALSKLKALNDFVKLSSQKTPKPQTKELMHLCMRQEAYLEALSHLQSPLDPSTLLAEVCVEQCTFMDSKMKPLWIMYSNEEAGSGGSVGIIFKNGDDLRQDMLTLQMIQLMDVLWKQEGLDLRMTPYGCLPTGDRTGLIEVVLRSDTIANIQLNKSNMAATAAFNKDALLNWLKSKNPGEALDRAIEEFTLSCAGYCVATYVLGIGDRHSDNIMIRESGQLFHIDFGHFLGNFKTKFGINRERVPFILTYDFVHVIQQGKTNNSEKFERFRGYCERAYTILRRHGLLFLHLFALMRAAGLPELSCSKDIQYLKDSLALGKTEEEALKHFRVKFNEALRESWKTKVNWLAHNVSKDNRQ
Sequence of PI3Kδ (P27986 whole entry partner): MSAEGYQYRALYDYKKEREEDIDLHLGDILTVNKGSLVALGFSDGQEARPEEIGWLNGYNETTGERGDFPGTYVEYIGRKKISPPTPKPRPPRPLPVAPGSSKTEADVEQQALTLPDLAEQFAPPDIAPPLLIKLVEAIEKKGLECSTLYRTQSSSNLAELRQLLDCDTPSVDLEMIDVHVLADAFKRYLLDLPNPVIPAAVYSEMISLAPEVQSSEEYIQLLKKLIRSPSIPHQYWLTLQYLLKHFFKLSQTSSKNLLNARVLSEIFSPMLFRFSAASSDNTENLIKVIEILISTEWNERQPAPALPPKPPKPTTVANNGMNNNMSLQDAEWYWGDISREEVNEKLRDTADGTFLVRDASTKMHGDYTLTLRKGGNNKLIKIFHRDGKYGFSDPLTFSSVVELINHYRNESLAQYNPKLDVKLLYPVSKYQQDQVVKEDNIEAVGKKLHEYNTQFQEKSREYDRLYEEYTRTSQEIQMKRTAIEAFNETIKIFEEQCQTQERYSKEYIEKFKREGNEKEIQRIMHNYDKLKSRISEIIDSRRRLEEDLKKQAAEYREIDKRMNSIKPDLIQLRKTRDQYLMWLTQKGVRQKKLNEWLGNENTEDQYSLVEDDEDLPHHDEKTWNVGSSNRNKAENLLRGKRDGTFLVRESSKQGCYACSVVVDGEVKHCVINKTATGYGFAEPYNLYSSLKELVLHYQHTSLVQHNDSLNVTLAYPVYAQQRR
Sequence of TSF1 (O75716 whole entry): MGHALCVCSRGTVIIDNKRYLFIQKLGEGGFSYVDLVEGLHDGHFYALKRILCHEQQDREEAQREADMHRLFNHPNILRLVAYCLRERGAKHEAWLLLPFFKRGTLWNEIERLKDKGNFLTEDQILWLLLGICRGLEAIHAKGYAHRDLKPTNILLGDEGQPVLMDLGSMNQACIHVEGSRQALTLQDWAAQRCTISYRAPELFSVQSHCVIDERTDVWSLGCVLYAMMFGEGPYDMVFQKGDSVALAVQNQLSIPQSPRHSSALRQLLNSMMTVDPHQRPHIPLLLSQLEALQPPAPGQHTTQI

For CS(=O)(=O)c1ccc(-c2cnc(N)c(-c3ccc(C(F)(F)F)nc3)c2)cc1 [MMV390048], the IC50 (PI3Kδ) is listed as 8.1 µM, the IC50 (AhR) is listed as 7.9 µM and the “AUC(0−inf)” value ([1]; dose 40 mg) is listed as 30,320 hr*ng/ml. For the same compound, the C max ([1]; dose 40 mg) was 272.7 ng/mL, the T max ([1]; dose 40 mg) was 1.5 h and the “AUC(0−inf)” value ([1]; dose 80 mg) was 82,680 hr*ng/ml. For the same compound, the C max ([1]; dose 80 mg) was 561 ng/mL, the “AUC(0−inf)” value ([1]; dose 120 mg) was 137,800 hr*ng/ml and the C max ([1]; dose 120 mg) was 1,094 ng/ml. For the same compound, the T max ([1]; dose 120 mg) was 1 h, the IC50 (TSF1) was 7.3 µM and the Tmax ([2]; Sprague-Dawley (Crl: OFA SD), 40 mg/kg/day) was 7 h. For the same compound, the AUC(0-t) [2, 9] was 213 µg·h/mL, the AUC(0-t) [2, 10] was 310 µg·h/mL and the Cmax [2, 9] was 11300 ng/mL. The Cmax [2, 10] was 17100 ng/mL, the Tmax ([2]; Sprague-Dawley, 20 mg/kg/day) was 7 h and the AUC(0-t) [2, 11] was 92.9 µg·h/mL. For the same compound, the AUC(0-t) [2, 12] was 134 µg·h/mL, the Cmax [2, 11] was 5230 ng/mL and the Cmax [2, 12] was 7550 ng/mL. The “Maximum exposure (free)” value ([2]; rat investigational EFD CRL, GD17, 40 mg/kg, 7 hr post dose) was 6.5 μM/L, the NOAEL [3] was 20 mg/kg/day and the IC50 (PI4Kα [4]) was 18.7 µM. The NOAEL [5] was 2 mg/kg/day, the Developmental safety margins (pregnant rats; rat NOAEL of 6 mg/kg/day vs observed clinical PK data, human volunteers and patients) was < 1 and the “Female with viable fetuses” value (pregnant rats; [13]) was 22/22. For the same compound, the “Postimplantation loss (%)” value (pregnant rats; [13]) was 6.9%, the “Edema, fetuses with malformation/total fetuses examined” value (pregnant rats; [14]) was 1/336 and the “Edema, litters with malformation/total litters examined” value (pregnant rats; [14]) was 1/23. For the same compound, the “Female with viable fetuses” value (pregnant rats; [14]) was 23/23, the “Postimplantation loss (%)” value (pregnant rats; [14]) was 3.5% and the “food consumption, % of control” value (pregnant rats; rat main EFD, 6 mg/kg/day) was 8.9 % of control. For the same compound, the “maternal weight gain, % of control” value (pregnant rats; rat main EFD, 6 mg/kg/day) was 20.2 % of control, the “Female with viable fetuses” value (pregnant rats; [15]) was 22/22 and the “Hernias, fetuses with malformation/total fetuses examined” value (pregnant rats; [15]) was 1/154. For the same compound, the “Hernias, litters with malformation/total litters examined” value (pregnant rats; [15]) was 1/22, the “Postimplantation loss (%)” value (pregnant rats; [15]) was 2.9% and the “food consumption, % of control” value (pregnant rats; rat main EFD, 20 mg/kg/day) was 11.5 % of control. The “maternal weight gain, % of control” value (pregnant rats; rat main EFD, 20 mg/kg/day) was 41.1 % of control, the Tmax ([6]; 2 mg/kg/day) was 2 h and the AUC(0-t) [6, 16] was 3750 ng·h/mL. It also gave an AUC(0-t) [6, 17] of 3770 ng·h/mL, a Cmax [6, 16] of 680 ng/mL and a Cmax [6, 17] of 681 ng/mL. The Tmax ([6]; 6 mg/kg/day) was 2 h, the AUC(0-t) [6, 18] was 19600 ng·h/mL and the AUC(0-t) [6, 19] was 21400 ng·h/mL. For the same compound, the Cmax [6, 18] was 1380 ng/mL, the Cmax [6, 19] was 1600 ng/mL and the Tmax ([6]; 20 mg/kg/day) was 4 h. The AUC(0-t) [6, 20] was 70000 ng·h/mL, the AUC(0-t) [6, 21] was 74400 ng·h/mL and the Cmax [6, 20] was 4950 ng/mL. For the same compound, the Cmax [6, 21] was 5190 ng/mL, the “Maximum exposure (free)” value ([6]; rat EFD main KIT, GD17, 20 mg/kg, 4 hr post dose) was 2 μM/L and the “binding to human PI4Kα” value (PI4Kα [7]) was “no binding”. For the same compound, the IC50 [8] was ≥ 20 µM.
